Ecoli rRNA inh = inhibitors of bacterial rRNA selective over humanized ribosomes; E. coli WT GFP vs humanized-ribosome RFP mutants, fluorescence, 24 h; hits give low values; DMSO median 0, no signal -100; GFP signal change (wild-type ribosome), % (no concentration beside the values); hit rate 1.6% among 350,000; AID 720706;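 active = significant combined selectivity score with lowered wild-type GFP, culture density cut under 30%, mutant RFP and density less affected; inactive = any of these conditions unmet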
SR-BI DiI-HDL act = activators of SR-BI mediated HDL lipid uptake; CHO ldlA[mSR-BI] cells, DiI-HDL uptake fluorescence, 3 h; 100 = double the neutral-control signal; activation, % at 12.5 µM; hit rate 0.096% among 320,000;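 active = mean replicate activation of at least 60% and every replicate at or above 60%; inconclusive = mean or all-replicate condition met, but not both; inactive = mean below 60% and not all replicates reaching 60%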;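 also: 0% = median plate neutral-control signal and 100% = twice that signal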
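System: LDL receptor-deficient CHO ldlA cells overexpressing murine SR-BI | Timing: 3 h uptake period with compound, 37 °C | Medium: HEPES-buffered (25 mM, pH 7.4) F12 plus 0.5% BSA | Dosing: Single-point compound dose | Signal: Bottom-read fluorescence, 550/595 nm | Read-out: Retained DiI signal reflecting DiI-HDL uptake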
PvdQ acylase = blocks Pseudomonas aeruginosa PvdQ acylase activity; AID 488965; hit rate 0.063% among 340,000; inhibition, % at 10 µM; purified PvdQ acylase, fluorescence plate reader; in the data active = inhibition above about 30%, passing the limit was not always enough; inconclusive = no clear call, values can overlap the other calls;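 also: 0% = vehicle neutral wells and 100% = reference inhibitor wells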
dFosB act = mouse delta FosB homodimer activation; purified delta FosB, TAMRA-CDK5 oligo fluorescence polarization; percent of positive-control signal above neutral wells; activation, % at 25 µM; hit rate 0.99% among 340,000; AID 493131;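 active = mean activation above about 17%, with every replicate also reaching it, limit read from the data, passing the limit was not always enough; inconclusive = only one of the two conditions met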
Target sequence (P13346 whole entry, looked up): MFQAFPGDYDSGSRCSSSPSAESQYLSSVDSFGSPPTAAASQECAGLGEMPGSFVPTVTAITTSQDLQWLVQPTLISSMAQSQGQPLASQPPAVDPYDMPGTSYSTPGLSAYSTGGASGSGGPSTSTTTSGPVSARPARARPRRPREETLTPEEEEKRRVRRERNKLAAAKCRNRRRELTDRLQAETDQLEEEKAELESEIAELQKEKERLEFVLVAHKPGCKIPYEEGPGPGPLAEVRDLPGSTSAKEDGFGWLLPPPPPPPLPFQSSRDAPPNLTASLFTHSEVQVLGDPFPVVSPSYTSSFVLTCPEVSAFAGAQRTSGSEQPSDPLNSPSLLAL
SR-BI DiI inh = inhibitors of mouse SR-BI mediated HDL lipid uptake. Q61009. ldlA[mSR-BI] CHO cells, DiI-HDL uptake fluorescence, 3 h. inhibition, % at 12.5 µM. hit rate 0.96% among 320,000;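 active = mean replicate inhibition of at least 70% and a set share of replicates each scoring 70 or more; inconclusive = meets just one of the two criteria; inactive = fails both criteria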;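 also: 0% = median of neutral control wells and 100% = median of positive control wells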
XiGFP reactiv = X-chromosome reactivation activator; XiGFP mouse fibroblasts, % GFP-positive cells imaging, 3 d; cells co-treated with 5-aza-dC sensitizer; scaled so ellipticine positive control = 100%; activation, % at 7.58 µM; hit rate 0.055% among 360,000; AID 743238;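 active = mean normalized replicate activation at least 10% and every replicate at or above 10%; inconclusive = only one of the two criteria met; inactive = mean below 10% and not all replicates reach 10%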;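 also: 0% = median of on-plate neutral control wells and 100% = ellipticine 6 µM median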
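System: 68-5-11 XiGFP fibroblast line | Buffer or medium: DMEM containing 5-aza-dC | Compound: Single point | Times: Compounds 3 days, fix/stain 15 min at room temperature | Benchmarks: Positive control ellipticine, 6 µM final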
AID977621 = growth inhibition of wild-type GFP E. coli, dose response, H69 mutant RFP, cherry-pick | shares compounds with Ecoli rRNA inh | E. coli wild-type GFP strain growth, fluorescence, 24 h | activity change, negative = inhibition at 50 µM | 1,900 tested, under 10 active;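 active = Wild-type ribosome reporter drop at least double the humanized mutant ribosome reporter drop, growth loss under a set limit; inconclusive = no clear call, values can overlap the other calls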;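 also: wild-type GFP and H69 mutant RFP strains grown together 50/50 in each well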
AID977628 = E. coli growth inhibition, wild-type GFP versus h24 humanized RFP strain, dose response, h24 mutant RFP vs wild-type GFP, cherry-pick; activity change, negative = inhibition at 50 µM; AID 977628; 1,900 tested, under 10 active; shares compounds with Ecoli rRNA inh; E. coli WT GFP strain growth, fluorescence, 24 h;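 active = compound lowering the normal-ribosome reporter at least twice as much as the humanized-ribosome reporter, growth loss under a set limit; inconclusive = no clear call, values can overlap the other calls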;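 also: wild-type GFP and h24 humanized RFP strains co-cultured 1 to 1 per well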
* hit, by the source's call; ? = inconclusive; . = no result given. An excerpt weighted towards active compounds, which were near 2.6% of everything screened.

SMILES	Ecoli rRNA inh	SR-BI DiI-HDL act	PvdQ acylase	dFosB act	SR-BI DiI inh	XiGFP reactiv	AID977621	AID977628
CN(C)CC(=O)N1CC2(C1)[C@H](c1ccccc1)[C@H](CO)N2C(=O)C1CCCCC1	1.7	.	.	.	.	0.1	.	.
O=C(CCCN1C(=O)/C(=C/c2ccccc2)SC1=S)Nc1ccccc1O	1.4	0.6	?	5.8	-0.6	0.0	.	.
CCCN1CCN(C(=O)c2ccc(Sc3ccc(C)cc3)c(NC(C)=O)c2)CC1	-12.7*	21.5	-2.6	-4.2	-21.5	.	-22	-3.77
CCN=C1NN=C(c2ccc(C)cc2)CS1	-22.5*	-18.8	10.5	-10.1	18.8	.	-10.5	-8.07
C[C@H](CO)N1C[C@H](C)[C@@H](CN(C)CC2CCCC2)Oc2ncc(-c3ccc(F)cc3)cc2C1=O	9.4	.	.	.	.	-0.1	.	.
Cc1ccc(C(=O)Nc2cccc3[nH]c(C(F)(F)F)nc23)cc1	-23.5*	10.3	-7.0	-6.8	-10.3	0.0	-7.32	.
CCCCNC(=O)C(NC(=O)Cc1cc(OC)cc(OC)c1)C(=O)c1ccccc1 (stereo not given)	.	.	.	.	.	-0.3	.	.
O=[N+]([O-])c1ccc(/C=C/c2ccc3cccc([N+](=O)[O-])c3n2)cc1	-17.9*	-21.4	-6.4	-0.6	21.4	-0.6	-5.08	1.19
NS(=O)(=O)c1ccc(NC(=O)c2cc(Cl)sc2Cl)cc1	-25.0*	-2.0	9.9	-16.7	2.0	0.1	-0.143	-6.11
O=C1c2ccccc2C(=O)N1CCc1c[nH]c2ccccc12	-20.7*	-14.7	7.3	-5.0	14.7	0.2	-6.8	.
COc1cccc(NC(=O)COC(=O)Cc2ccc(Cl)cc2)c1	-36.0*	18.6	9.4	-5.3	-18.6	0.6	-9.54	.
COc1ccc(OC)c(C(=O)NC(CC(N)=O)c2ccc(NCCOc3ccccc3)c([N+](=O)[O-])c2)c1 (stereo not given)	2.0	-11.7	-9.0	-3.8	11.7	0.6	.	.
Cc1ccc(-c2n[nH]c(S(C)(=O)=O)c2C#N)cc1	-21.4*	1.9	10.3	-2.1	-1.9	0.3	-20	?
Cc1ccc(NC(=O)c2cc(C)nc3ccccc23)cc1	15.6	-18.3	-8.3	-2.9	18.3	0.0	.	.
CCCn1c(NCc2ccc3c(c2)OCO3)nc2ccccc21	-22.1*	-8.6	-8.1	-6.8	8.6	.	.	?
Cc1ccccc1NC(=O)c1ccccc1N(C)S(=O)(=O)c1ccccc1	-18.9*	.	2.4	-6.2	.	-0.1	-21.1	?
C[C@H]1CN([C@@H](C)CO)C(=O)c2cc(NS(=O)(=O)c3ccc(F)cc3)ccc2O[C@H]1CN(C)Cc1ccc2c(c1)OCO2	2.4	.	.	.	.	0.1	.	.
Cc1oc(-c2ccc(Cl)cc2)cc1C(=O)NC1CCN(Cc2ccccc2)CC1	4.8	.	.	.	.	0.0	.	.
NC(=O)c1cccnc1Oc1ccc(Cl)cc1Cl	-30.7*	2.6	-0.2	0.6	-2.6	0.0	-6.87	-12.5
C/C(=N\NC(=O)c1ccncc1)c1ccc(N2CCOCC2)cc1	15.5	21.7	13.2	-1.7	-21.7	0.1	.	.
CN1CCSc2ccc(C(=O)Nc3cccc(F)c3)cc21	-23.4*	.	-13.6	-1.0	.	-0.1	-2.85	-5.54
CN1CCN(C(=O)C[C@H]2CC[C@H]3[C@@H](COC[C@H](O)CN3C(=O)Nc3ccc(Cl)cc3)O2)CC1	-25.0*	.	.	.	.	0.4	.	?
N#C/C(=C(/O)COC(=O)CCCNC(=O)c1ccc(Cl)cc1)c1nc2ccccc2[nH]1	.	-7.9	-4.0	-0.5	7.9	.	.	.
CCN(CC)CCNC(=O)c1cc2cc3ccc(OC)cc3nc2o1	-18.9*	7.0	12.1	-20.4	-7.0	-0.1	-7.93	?
C[C@H](O)[C@@H]1CN2CCc3c([nH]c4c(-c5ccccc5)cccc34)[C@@H]2C[C@@H]1N(C)C(=O)Nc1ccccc1	-33.9	.	.	.	.	0.0	.	.

Screening results deposited in PubChem by Broad Institute.
